Drawing on ChEMBL document CHEMBL2440062, “New nucleotide-competitive non-nucleoside inhibitors of terminal deoxynucleotidyl transferase: discovery, characterization, and crystal structure in complex with the target” (J Med Chem, 2013), this text covers Activity, IC50 and ID50 for one molecule.

Structures are written as SMILES. Active and inactive are the calls of the source. The rule behind the calls is not given here. Some results are limits rather than exact numbers.

In general, IC50 refers to the concentration needed to halve the response being measured.

The test system of data set [1] is HeLa. Description: Downregulation of cyclin E protein expression in TdT-deficient human HeLa cells at 30 uM by Western blot analysis. Format: ADME, cell-based. An outline of the steps: (§1)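 1 × 10^6 cells were incubated with or without compound, then lysed in cold buffer (50 mM Tris, 150 mM NaCl, 10 mM EDTA, 1% Triton) with protease inhibitors. Equal protein was run on 8–12% SDS-PAGE and blotted to nitrocellulose. Membranes were probed overnight at 4 °C with antibodies to cyclin E2, cyclin A, p53 or caspase 3, detected by HRP/ECL, and normalized to actin by densitometry.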
In general terms: Immunoblotting shows a protein as a band on a membrane.

Data set [2] relates to MOLT-4. Description: Downregulation of cyclin E protein expression in human MOLT4 cells overexpressing TdT at 30 uM by Western blot analysis. Format: functional, cell-based. An outline of the steps:
as §1

Data set [3] relates to HeLa. Description: Cell cycle arrest in TdT-deficient human HeLa cells assessed as decrease of cells in G2 phase at 30 uM after 24 hrs by propidium iodide staining-based FACS flow cytometric analysis relative to vehicle-treated control. Also noted: scale not given: the % may be the effect or the level left. It is filed as ADME. An outline of the steps:
(§2)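 Cells at 2.5 × 10^5 cells/mL were treated 24 h with compound or vehicle. They were washed in PBS, trypsinized, and stained 30 min at 4 °C in the dark with 0.1% sodium citrate, 0.1% Triton X-100 and propidium iodide. Analysis was by FACScan flow cytometry, giving the percentage of cells in G0/G1, S and G2/M.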
(In general: Flow cytometry measures light scatter and fluorescence of single cells or particles in a stream.)

Data set [4] relates to HeLa. Description: Cell cycle arrest in TdT-deficient human HeLa cells assessed as accumulation at G1 phase at 30 uM after 24 hrs by propidium iodide staining-based FACS flow cytometric analysis relative to vehicle-treated control. It is filed as ADME. An outline of the steps:
as §2

In data set [5] the test system is HeLa. Description: Cytotoxicity against TdT-deficient human HeLa cells assessed as growth inhibition after 24 to 48 hrs by MTT assay. Format: cell-based. An outline of the steps: (§3)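 MOLT-4 cells were grown in RPMI-1640 and HeLa cells in DMEM, with 10% FCS at 37 °C. Cells were seeded at 10^5 per well, given 24 h to attach, then exposed to compounds (0.1–100 range) for 24 or 48 h. MTT at 1 mg/mL was added for 2 h at 37 °C, formazan was dissolved in DMSO, and absorbance read at 550 nm versus 0.5% DMSO vehicle. IC50 was obtained by regression, in triplicate.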
For orientation: Formazan colour is commonly taken as a measure of viable cells.

Data set [6] deals with MOLT-4. Description: Cytotoxicity against human MOLT4 cells overexpressing TdT assessed as growth inhibition after 24 to 48 hrs by MTT assay. Format: functional, cell-based. An outline of the steps:
as §3

The next data set concerns the target DNA polymerase beta (Homo sapiens, UniProt P06746). Description: Inhibition of human recombinant DNA polymerase beta.
The target of data set [7] is T1, DNA polymerase lambda (Homo sapiens) (UniProt Q9UGP5).
T1 sequence (whole entry): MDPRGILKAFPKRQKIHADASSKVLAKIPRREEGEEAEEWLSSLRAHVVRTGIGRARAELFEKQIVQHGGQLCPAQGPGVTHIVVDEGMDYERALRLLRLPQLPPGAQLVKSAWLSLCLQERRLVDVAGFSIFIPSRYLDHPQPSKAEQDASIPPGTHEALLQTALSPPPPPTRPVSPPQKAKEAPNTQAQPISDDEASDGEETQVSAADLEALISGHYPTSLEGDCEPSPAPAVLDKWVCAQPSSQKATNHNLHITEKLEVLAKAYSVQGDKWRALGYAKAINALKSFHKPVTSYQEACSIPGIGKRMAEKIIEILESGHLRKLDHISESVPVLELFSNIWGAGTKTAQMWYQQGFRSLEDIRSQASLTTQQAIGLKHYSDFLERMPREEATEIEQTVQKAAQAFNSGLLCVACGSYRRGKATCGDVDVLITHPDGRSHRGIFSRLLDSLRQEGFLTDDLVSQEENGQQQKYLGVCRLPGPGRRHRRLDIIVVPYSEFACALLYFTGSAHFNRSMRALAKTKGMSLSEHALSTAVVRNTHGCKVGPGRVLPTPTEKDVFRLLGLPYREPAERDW
Description: Inhibition of human recombinant full length DNA polymerase lambda TdT-like activity using [3H]dNTP as substrate after 10 mins by scintillation counting analysis. An outline of the steps:
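Full-length recombinant human pol λ (>90% pure) was tested for template-independent activity. Acid-insoluble radioactivity was counted, and ID50 came from dose–response fitting.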

Data set [8] has as its target T1, DNA polymerase lambda (Homo sapiens). Description: Inhibition of human recombinant full length DNA polymerase lambda using [3H]dTTP as substrate and 10 poly(dA)/oligo(dT) as template-primer after 15 mins by scintillation counting analysis. The procedure, abridged: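 Recombinant full-length human pol λ at 50 nM was assayed with 0.2 μM poly(dA)/oligo(dT)10:1 (3′-OH ends) and 5 μM [3H]dTTP (5 Ci/mmol). Incubation was 15 min at 37 °C. TCA precipitates were scintillation counted.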

Data set [9] has as its target DNA nucleotidylexotransferase (Homo sapiens, UniProt P04053). Description: Inhibition of human recombinant TdT using [3H]dNTP as substrate after 10 mins by scintillation counting analysis. The procedure, abridged:
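TdT was from Trevigen. TCA-precipitated radioactivity was counted. ID50 came from dose–response fitting. For kinetics, DNA or dNTP was varied at increasing inhibitor, and Ki was obtained via Cheng–Prusoff for a competitive model.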

Data set [10] relates to MOLT-4. Description: Cell cycle arrest in human MOLT4 cells overexpressing TdT assessed as accumulation at G1 phase at 30 uM after 24 hrs by propidium iodide staining-based FACS flow cytometric analysis relative to vehicle-treated control. It is filed as functional. An outline of the steps:
as §2

Data set [11] has as its system MOLT-4. Description: Cell cycle arrest in human MOLT4 cells overexpressing TdT assessed as decrease of cells in G2 phase at 30 uM after 24 hrs by propidium iodide staining-based FACS flow cytometric analysis relative to vehicle-treated control. Format: functional. On the set-up: scale not given: the % may be the effect or the level left. The procedure, abridged:
as §2

Sequence of DNA nucleotidylexotransferase (P04053 whole entry): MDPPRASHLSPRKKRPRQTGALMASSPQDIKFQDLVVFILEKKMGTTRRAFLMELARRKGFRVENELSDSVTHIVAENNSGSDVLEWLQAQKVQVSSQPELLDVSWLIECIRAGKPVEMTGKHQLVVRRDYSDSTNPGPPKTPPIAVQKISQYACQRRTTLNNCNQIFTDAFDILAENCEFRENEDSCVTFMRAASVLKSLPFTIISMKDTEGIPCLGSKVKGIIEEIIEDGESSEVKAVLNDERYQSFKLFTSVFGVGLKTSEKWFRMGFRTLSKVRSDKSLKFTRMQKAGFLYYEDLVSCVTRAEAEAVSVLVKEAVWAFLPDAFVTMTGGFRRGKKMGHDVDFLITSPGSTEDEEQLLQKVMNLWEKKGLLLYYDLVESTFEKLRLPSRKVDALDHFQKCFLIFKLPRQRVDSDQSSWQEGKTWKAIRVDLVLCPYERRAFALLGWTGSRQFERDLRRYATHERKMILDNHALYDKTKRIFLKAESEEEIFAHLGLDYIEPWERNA

`CCCCn1cc(/C=C/C(=O)CC(=O)C(=O)O)c2ccccc21`: the Activity entry is reported as “Toxic” in the data set with HeLa [1]; 10% in the data set on HeLa [3]; 20% in the data set with HeLa [4]; 20% with MOLT-4 [10]; 10% in the data set with MOLT-4 [11]. The outcome in the data set on MOLT-4 [2] was Active. The IC50 in the data set with HeLa [5] is 30 µM; in the data set with MOLT-4 [6], 30 µM; at DNA polymerase beta, greater than 40 µM. In addition, the ID50 was greater than 40 µM in data set [7], greater than 40 µM in data set [8] and 26 µM in data set [9].
